The list is not random: actives were taken first. Their share in the collection is about 3.7%.
proCasp7 act: counter-screen: procaspase-7 (human) activation; P55210; recombinant procaspase-7, Ac-DEVD-pNA absorbance 405 nm; D23A/D198A/D206A triple mutant, cannot self-cleave; scale: DMSO 0, 5 µM enzyme 100; activation, % at 8.5 µM; 330,000 compounds, 0.093% hits; AID 463210;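 active = percent activation above the screen-wide mean plus 3 SD, cut at about 25% in these data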
Target sequence (P55210 whole entry D23A/D198A/D206A): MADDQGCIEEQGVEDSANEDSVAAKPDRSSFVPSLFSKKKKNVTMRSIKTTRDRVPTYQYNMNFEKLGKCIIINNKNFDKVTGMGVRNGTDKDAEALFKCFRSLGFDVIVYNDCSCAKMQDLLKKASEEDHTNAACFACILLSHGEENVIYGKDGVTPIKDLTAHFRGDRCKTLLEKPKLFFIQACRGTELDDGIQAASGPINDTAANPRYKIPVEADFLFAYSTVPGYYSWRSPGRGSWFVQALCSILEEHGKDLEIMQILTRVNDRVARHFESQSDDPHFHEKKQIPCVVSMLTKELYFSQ
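Assay system: Uncleavable procaspase-7 mutant enzyme | Input: 2 µM procaspase-7 mutant as dispensed | Timing: 1 h compound preincubation, 2 h substrate cleavage, 25 °C | Repeats: One well per compound | Control set: DMSO wells as 0%, DMSO with 5 µM added PC-7 as 100% | Technique: Epi-absorbance of released pNA at 405 nm, two timepoints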
aDG glyco act: increases alpha dystroglycan glycosylation; Pro5-aDG cells, alpha-DG glycosylation AlphaScreen (IIH6); 0% Pro5, 100% B10-LARGE cell signal; activation, % at 10 µM; 360,000 compounds, 0.22% hits; AID 624168;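 active = activation of at least 8% versus controls, or a plate z-score of at least 8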;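 note: Pro5 are CHO cells carrying HIG-tagged alpha-DG that lacks glycosylation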
NR3A LBD binder: NR3A (human) ligand-binding domain modulation; NR3A LBD differential scanning fluorimetry, Tm shift; 0% = protein alone, 100% = glycine-bound protein; Tm shift relative to glycine control, % at 25 µM; 340,000 compounds, 2.5% hits;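 active = melting temperature shift of at least 10% of the positive control shift, at one fixed dose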
MPTP inh: inhibitors of mitochondrial permeability transition pore. inhibition, % at 10 µM. AID 602449. 360,000 compounds, 1.4% hits. isolated mouse mitochondria, Ca2+ swelling absorbance, 30 min;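 active = inhibition of 50% or more, scaled per plate between neutral and stimulator controls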;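 note: 0% = DMSO wells given calcium and 100% = 1 mM EGTA wells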
proCasp3 act: procaspase-3 (human) activation. activation, % at 8.5 µM. P42574. recombinant procaspase-3 D3A, Ac-DEVD-pNA absorbance 405 nm. 330,000 compounds, 0.11% hits. AID 463141;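 active = activation above the mean of all tested compounds plus 3 SD, cut at about 21% in these data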;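 note: 0% = DMSO alone and 100% = DMSO wells spiked with extra 5 µM PC-3 D3A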
Target sequence (P42574 whole entry D9A/D28A/D175A): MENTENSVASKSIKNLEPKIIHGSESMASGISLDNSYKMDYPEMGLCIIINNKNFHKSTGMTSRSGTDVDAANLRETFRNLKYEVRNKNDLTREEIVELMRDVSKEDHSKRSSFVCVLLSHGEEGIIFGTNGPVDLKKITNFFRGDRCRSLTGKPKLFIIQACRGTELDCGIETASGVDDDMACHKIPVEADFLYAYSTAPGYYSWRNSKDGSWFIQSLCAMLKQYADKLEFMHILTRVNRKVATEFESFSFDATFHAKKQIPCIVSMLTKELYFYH
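System: Procaspase-3 D3A mutant. Medium: Zinc-free 300 mM NaCl, 50 mM HEPES, 0.01% Triton X-100. Schedule: 1 h preincubation plus 2 h reaction at 25 °C. Measured by: 405 nm absorbance of p-nitroaniline, reads at 0 and 120 min. Read-out: percent activation relative to control range.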
MPTP counter: mitochondrial membrane potential, counter-screen; shares compounds with MPTP inh; inhibition, % at 10 µM; 5,000 compounds, 78% hits; isolated mitochondria, Rhodamine 123 fluorescence; in the data active = inhibition above about 22%;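 note: 0% = DMSO vehicle and 100% = positive control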
MPTP swell DR: MPTP inhibition, dose response swelling confirmation; shares compounds with MPTP inh; isolated mitochondria swelling, absorbance; IC50, µM; 780 compounds, 58% hits; AID 651561; in the data active = IC50 below about 20 µM
MPTP counter DR: counter-screen for mitochondrial permeability transition pore inhibitors, dose response; shares compounds with MPTP inh; isolated mitochondria counterscreen, fluorescence read-out; IC50, µM; 780 compounds, 49% hits; in the data active = IC50 below about 80 µM
The depositor's hits bear a star; i = inactive; x = not tested or not shown; ! = not confirmed by another sample.

SMILES	proCasp7 act	aDG glyco act	NR3A LBD binder	MPTP inh	proCasp3 act	MPTP counter	others
O=C(NC(NC(=S)N1CCOCC1)C(Cl)(Cl)Cl)c1ccc(Cl)cc1 (stereo unspecified)	-2.0	0.0	3.9	67.0*	-3.2	83.4*
Cc1ccc(CN2CCSc3ccc(C(=O)N4CCN(c5ncccn5)CC4)cc32)cc1	-11.9	0.2	-1.3	66.2*	-7.5	94.6*
CCC(C)NCC(=O)Nc1ccc(-c2nc3cc(NC(=O)CNC(C)CC)ccc3o2)cc1 (stereo unspecified)	11.8	0.2	0.3	73.5*	2.9	-4.7	MPTP swell DR=16.4*;MPTP counter DR=35.8*
COc1ccc(/C=N/Nc2nc(-c3cccnc3)nc3ccccc23)cc1OC	-11.4	-0.2	-18.4	2.4	-20.3	x
Nc1nc(CSC(=S)N2CCOCC2)nc(Nc2ccccc2)n1	0.8	0.1	-0.9	1.2	2.2	x
Cc1ccc(S(=O)(=O)CNC(=S)c2cccc(Cl)c2)cc1	-31.0	0.3	0.4	76.8*	-20.8	82.8*
O=C(Nc1cc(S(=O)(=O)N2CCCCC2)ccc1O)c1ccccc1NS(=O)(=O)c1ccc(F)cc1	3.0	0.1	21.0*	96.9*	0.1	71.4*
O=C(NCc1ccccc1)C1C(c2ccc3c(c2)OCO3)=Nc2ccccc2N1C(=O)c1ccco1 (stereo unspecified)	x	0.1	x	1.4	x	x
CC(=O)Nc1cccc(-c2ccnc3c2CC(C)(C(=O)Nc2cccc(Oc4ccccc4)c2)O3)c1 (stereo unspecified)	x	0.3	x	0.4	x	x
CCOc1ccccc1C(=O)Nc1cc(Cl)ccc1O	-2.4	0.0	15.7*	92.2*	6.0	75.8*
CN(C)CC/C=C1/c2ccccc2Sc2ccc(Cl)cc21	-7.3	-0.3	-1.3	94.7*!	3.9	-7.9
CC(C)NC(=O)c1ccc(CN2CCC(Cc3ccccc3)CC2)cc1	9.3	0.0	0.3	0.2	8.0	x
Cc1ccc(N(CCC(=O)O)S(=O)(=O)c2ccc(C)cc2)cc1	-1.0	-0.1	1.0	2.5	-0.7	x
CCc1c(C)nc2ncnn2c1NCCc1ccc(Cl)cc1	11.7	1.2	0.6	89.9*	-0.7	39.9*
Cc1nc2ccc(NS(=O)(=O)c3ccc(C)c(C)c3)cc2s1	4.1	1.2	-4.7	96.3*	-0.8	94.4*
O=C(Cc1ccccc1)NC(C(=O)O)C(O)c1ccc([N+](=O)[O-])cc1 (stereo unspecified)	10.6	0.1	0.5	1.0	1.8	x
C=CCn1c(SCC2CCCCO2)nc2sc(CC)cc2c1=O (stereo unspecified)	10.6	0.1	-2.4	54.4*	-5.4	22.4*
COc1ccc(Cn2c(=O)oc3ccccc32)cc1OC	x	-0.2	x	3.4	x	x
O=C(c1cc(COc2cccc3cnccc23)on1)N1CCCC(CCCO)C1 (stereo unspecified)	0.1	1.5	-0.8	91.3*	0.5	83.1*
COCc1cc(C)nc(OCC(=O)N/N=C/c2cc(C)n(-c3c(C)cccc3C)c2C)c1C#N	5.4	0.0	-0.1	55.5*	5.3	0.5	MPTP swell DR=7.89*;MPTP counter DR=>80
CC1(C(=O)NS(=O)(=O)c2ccc(Cl)s2)CCN1C(=O)CCc1ccccc1 (stereo unspecified)	x	0.0	x	-2.0	x	x
Cc1ccc(S(=O)(=O)/N=C2\C(=O)c3ccccc3C([O-])=C2n2cc[n+](CCC(C)C)c2)cc1	-3.4	3.5	-1.5	-1.1	-0.8	x
Cc1cccc(CN2[C@H](COCc3ccccc3)C=CS2(=O)=O)c1	x	-0.2	x	1.1	x	x
N#C/C(=N\Nc1ccc(S(=O)(=O)N2CCCCC2)cc1)C(N)=S	-24.1	-0.2	5.5	78.9*	-12.8	78.5*
Cc1[nH]c2ccc(C(=O)OCC(=O)Nc3cccc(S(N)(=O)=O)c3)cc2c1C	0.6	0.0	-3.0	-0.4	11.5	x
SMILES	proCasp7 act	aDG glyco act	NR3A LBD binder	MPTP inh	proCasp3 act	MPTP counter	others
CCNC(=S)NN(c1ccccc1)c1ccccc1	2.5	0.2	-2.5	0.4	-5.6	x
CC(O)(c1ccncc1)c1nc(-c2cccc(C(F)(F)F)c2)cs1 (stereo unspecified)	x	2.8	x	90.5*	x	96.2*
CC(NC(=O)c1ccc(Cl)c(S(=O)(=O)NC2CC2)c1)c1ccco1 (stereo unspecified)	x	0.0	x	-0.1	x	x
C[C@@H]1CN([C@H](C)CO)C(=O)CCCn2nncc2CO[C@H]1CN(C)S(=O)(=O)c1ccc(C#N)cc1	x	0.1	x	0.1	x	x
O=C(Nc1ccc(F)cc1)Nc1ccc(N2CCCC2)c(S(=O)(=O)Nc2ccccc2Cl)c1	1.0	1.2	33.9*	99.6*	2.5	61.3*
Cc1ccc(S(=O)(=O)NN=C2C(=O)C3CCC2C3Cl)cc1 (stereo unspecified)	x	0.0	0.3	-1.0	x	x
O=C(c1ccccc1)c1ccc(OCCOCCN2CCN(Cc3ccccc3)CC2)cc1	6.5	0.2	-1.9	83.5*	1.4	10.4	MPTP swell DR=18.2*;MPTP counter DR=27.2*
Cc1cccc(C(=O)Nc2ccccc2C(=O)OCC(=O)Nc2ccc(C#N)cc2)c1	-2.8	0.2	15.1*	77.3*	5.6	62.4*
Cc1cc(F)ccc1S(=O)(=O)Nc1ccccc1C(=O)Nc1ccccc1N1CCOCC1	6.2	0.1	2.4	78.3*	5.3	89.3*
COc1ccccc1C(=O)NNC(=S)NC(=O)c1sc2ccccc2c1Cl	10.7	1.2	-3.4	97.8*	6.7	-10.6
COc1ccc(S(=O)(=O)Nc2ccc3c(c2)OCCO3)cc1Cl	6.6	0.4	-50.5	-0.8	9.1	x
Cc1ccc2nc(SC(C(=O)Nc3ccc(F)cc3)c3ccccc3)[nH]c2c1 (stereo unspecified)	-11.6	0.7	16.4*	76.6*	3.7	86.1*
CC1(C(=O)NC2CCCC2)CCC(=O)N1CCCn1ccnc1 (stereo unspecified)	x	0.0	x	-0.1	x	x
CN(C(=O)c1cccc(NC(=O)Cc2cccc(NC(=O)C3CCCN(C(=O)CCc4ccccc4)C3)c2)c1)C1CCC1 (stereo unspecified)	x	0.1	-1.9	0.4	x	x
COc1ccc(NC(=S)NC(NC(=O)c2cccc3ccccc23)C(Cl)(Cl)Cl)c([N+](=O)[O-])c1 (stereo unspecified)	-5.6	-0.1	12.2*	69.6*	-0.9	54.6*
CN1CCN(c2cc3c(c4c2[nH]c2ccccc24)C(=O)CC(C)(C)C3)CC1	9.1	1.6	-7.7	84.3*	2.3	-42.0

Screening data from PubChem.
